# Measurements: ChEMBL document CHEMBL4152184, “NB 06: From a simple lysosomotropic aSMase inhibitor to tools for elucidating the role of lysosomes in signaling apoptosis and LPS-induced inflammation” (Eur J Med Chem, 2018)
# Activity calls are given as the source filed them. No cut-off for these calls is given here.
# Experiments:
# [1] = target: T1, Sphingomyelin phosphodiesterase (Homo sapiens) (UniProt P17405); experiment: Inhibition of TNFalpha-stimulated acid sphingomyelinase in human PBMC lysates at 2 to 50 uM preincubated for 30 mins followed by TNFalpha stimulation measured after 4 hrs by YO-PRO-1/Hoechst 33342 staining based assay
# T1 sequence (whole entry): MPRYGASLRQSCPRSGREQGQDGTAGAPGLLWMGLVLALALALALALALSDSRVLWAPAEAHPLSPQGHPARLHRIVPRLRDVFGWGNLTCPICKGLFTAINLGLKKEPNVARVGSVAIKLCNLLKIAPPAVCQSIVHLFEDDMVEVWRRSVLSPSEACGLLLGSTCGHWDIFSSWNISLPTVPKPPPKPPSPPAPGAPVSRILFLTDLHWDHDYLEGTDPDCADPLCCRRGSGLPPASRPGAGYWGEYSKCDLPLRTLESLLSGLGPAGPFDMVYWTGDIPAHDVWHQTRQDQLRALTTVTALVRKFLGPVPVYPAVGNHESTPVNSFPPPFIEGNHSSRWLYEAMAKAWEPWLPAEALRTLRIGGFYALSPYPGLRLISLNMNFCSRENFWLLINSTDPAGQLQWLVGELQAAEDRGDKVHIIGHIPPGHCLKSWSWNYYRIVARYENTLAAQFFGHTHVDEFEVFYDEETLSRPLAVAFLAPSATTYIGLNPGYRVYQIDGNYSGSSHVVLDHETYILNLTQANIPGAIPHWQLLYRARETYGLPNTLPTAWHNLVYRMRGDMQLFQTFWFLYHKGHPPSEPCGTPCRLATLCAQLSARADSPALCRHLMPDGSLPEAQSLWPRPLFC
# [2] = target: T1, Sphingomyelin phosphodiesterase (Homo sapiens); experiment: Inhibition of mmLDL-stimulated acid sphingomyelinase in human PBMC lysates up to 10 uM preincubated for 30 mins followed by mmLDL stimulation measured after 4 hrs by YO-PRO-1/Hoechst 33342 staining based assay
# [3] = target: T2, Acid ceramidase (Homo sapiens) (UniProt Q13510); experiment: Inhibition of TNFalpha-stimulated acid ceramidase in human PBMC assessed as ratio of C16-ceramide/lipid phosphate level at 10 uM preincubated for 30 mins followed by TNFalpha stimulation measured after 4 hrs by HPLC method (reference value: 0.49); assay type: cell-based
# T2 sequence (whole entry): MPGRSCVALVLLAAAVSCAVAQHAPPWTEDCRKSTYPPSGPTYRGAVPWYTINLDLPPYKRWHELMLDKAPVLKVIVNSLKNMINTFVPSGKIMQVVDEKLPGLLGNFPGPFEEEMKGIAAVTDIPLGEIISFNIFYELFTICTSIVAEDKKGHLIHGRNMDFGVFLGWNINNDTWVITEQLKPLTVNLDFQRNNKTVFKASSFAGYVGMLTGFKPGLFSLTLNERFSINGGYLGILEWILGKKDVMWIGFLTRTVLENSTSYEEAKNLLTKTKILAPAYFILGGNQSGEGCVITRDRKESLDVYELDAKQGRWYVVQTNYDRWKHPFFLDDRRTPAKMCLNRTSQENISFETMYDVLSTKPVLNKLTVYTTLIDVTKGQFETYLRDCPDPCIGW
# Method in brief: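 Human macrophages from primary culture were preincubated 30 min with 10 µM compound. They were then stimulated 4 h with mmLDL (54 µg/mL), TNFalpha (3 ng/mL) or exogenous C6-ceramide (10 µM), or left unstimulated. Individual ceramide species (C16 and C24:1) were quantified in the cell lipid extracts.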
# MONO-MAC-6 [4] = experiment: Upregulation of CXCL3 mRNA expression level in LPS-stimulated human MONO-MAC-6 cells at 5 uM preincubated for 30 mins followed by LPS stimulation measured after 2 hrs by oligonucleotide array hybridization assay (reference value: 3.24); assay type: functional
# MONO-MAC-6 [5] = experiment: Upregulation of CXCL3 mRNA expression level in human MONO-MAC-6 cells at 5 uM incubated for 30 mins measured after 2 hrs by oligonucleotide array hybridization assay relative to control; assay type: functional
# MONO-MAC-6 [6] = experiment: Upregulation of CCL4 mRNA expression level in LPS-stimulated human MONO-MAC-6 cells at 5 uM preincubated for 30 mins followed by LPS stimulation measured after 1 hr by oligonucleotide array hybridization assay (reference value: 1.14); assay type: functional
# MONO-MAC-6 [7] = experiment: Upregulation of CCL4 mRNA expression level in LPS-stimulated human MONO-MAC-6 cells at 5 uM preincubated for 30 mins followed by LPS stimulation measured after 2 hrs by oligonucleotide array hybridization assay (reference value: 5.78); assay type: functional
# MONO-MAC-6 [8] = experiment: Downregulation of CCL4 mRNA expression level in human MONO-MAC-6 cells at 5 uM incubated for 30 mins measured after 6 hrs by oligonucleotide array hybridization assay relative to control; assay type: functional
# Method in brief: (§1)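 Total RNA was isolated, transcribed and labeled with DY-647 dye, then co-hybridized with DY-548-labeled cDNA from untreated cells on an inflammation oligonucleotide chip (780 gene probes). Differential expression >1.5 was taken as significant.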
# MONO-MAC-6 [9] = experiment: Downregulation of PTX3 mRNA expression level in LPS-stimulated human MONO-MAC-6 cells at 5 uM preincubated for 30 mins followed by LPS stimulation measured after 1 hr by oligonucleotide array hybridization assay (reference value: 1.10); assay type: functional; method in brief: as §1
# MONO-MAC-6 [10] = experiment: Upregulation of PTX3 mRNA expression level in LPS-stimulated human MONO-MAC-6 cells at 5 uM preincubated for 30 mins followed by LPS stimulation measured after 4 hrs by oligonucleotide array hybridization assay (reference value: 4.65); assay type: functional
# MONO-MAC-6 [11] = experiment: Upregulation of CXCL10 mRNA expression level in human MONO-MAC-6 cells at 5 uM incubated for 30 mins measured after 1 hr by oligonucleotide array hybridization assay relative to control; assay type: functional
# MONO-MAC-6 [12] = experiment: Upregulation of CXCL2 mRNA expression level in LPS-stimulated human MONO-MAC-6 cells at 5 uM preincubated for 30 mins followed by LPS stimulation measured after 4 hrs by oligonucleotide array hybridization assay (reference value: 13.17); assay type: functional
# MONO-MAC-6 [13] = experiment: Downregulation of ICAM1 mRNA expression level in human MONO-MAC-6 cells at 5 uM incubated for 30 mins measured after 2 hrs by oligonucleotide array hybridization assay relative to control; assay type: functional; method in brief: as §1
# MONO-MAC-6 [14] = experiment: Upregulation of CXCL2 mRNA expression level in LPS-stimulated human MONO-MAC-6 cells at 5 uM preincubated for 30 mins followed by LPS stimulation measured after 4 hrs by qRT-PCR method (reference value: 16.41); assay type: functional
# MONO-MAC-6 [15] = experiment: Downregulation of IL-6 mRNA expression level in human MONO-MAC-6 cells at 5 uM incubated for 30 mins measured after 2 hrs by qRT-PCR method relative to control; assay type: functional
# MONO-MAC-6 [16] = experiment: Upregulation of IL23A mRNA expression level in human MONO-MAC-6 cells at 5 uM incubated for 30 mins measured after 4 hrs by qRT-PCR method relative to control; assay type: functional
# [17] = target: T3, Sphingomyelin phosphodiesterase (Homo sapiens, UniProt P17405); experiment: Inhibition of mmLDL-stimulated acid sphingomyelinase in human PBMC lysates using BODIPY FL C5-sphingomyelin as substrate preincubated for 30 mins followed by mmLDL stimulation measured after 2 hrs by HPLC method
# T3 sequence (P17405 whole entry): T1 sequence (whole entry)
smiles,measurement,setting,value
COc1ccc(CCN(C)CCCn2c3ccccc3c3ccccc32)cc1,inhibition,[1],Active
same,inhibition,[2],inactive
same,Ratio,[3],0.16
same,fold change (FC),MONO-MAC-6 [4],2.34
same,fold change (FC),MONO-MAC-6 [5],1.25
same,fold change (FC),MONO-MAC-6 [6],1.24
same,fold change (FC),MONO-MAC-6 [7],3.09
same,fold change (FC),MONO-MAC-6 [8],7.41
same,fold change (FC),MONO-MAC-6 [9],1.02
same,fold change (FC),MONO-MAC-6 [10],1.91
same,fold change (FC),MONO-MAC-6 [11],1.11
same,fold change (FC),MONO-MAC-6 [12],5.82
same,fold change (FC),MONO-MAC-6 [13],1.28
same,fold change (FC),MONO-MAC-6 [14],8.28
same,fold change (FC),MONO-MAC-6 [15],2.15
same,fold change (FC),MONO-MAC-6 [16],1.39
same,IC50,[17],13 to 17 µM
